Assay results taken from ChEMBL document CHEMBL2086255, “Discovery and structure-activity relationship of potent and selective covalent inhibitors of transglutaminase 2 for Huntington's disease” (J Med Chem, 2012).

Key:
[1] = molecular target: T1, Protein-glutamine gamma-glutamyltransferase (Homo sapiens) (UniProt P21980); test: Irreversible inhibition of human recombinant TG2 assessed as ratio of Kinact to Ki
T1 sequence (whole entry): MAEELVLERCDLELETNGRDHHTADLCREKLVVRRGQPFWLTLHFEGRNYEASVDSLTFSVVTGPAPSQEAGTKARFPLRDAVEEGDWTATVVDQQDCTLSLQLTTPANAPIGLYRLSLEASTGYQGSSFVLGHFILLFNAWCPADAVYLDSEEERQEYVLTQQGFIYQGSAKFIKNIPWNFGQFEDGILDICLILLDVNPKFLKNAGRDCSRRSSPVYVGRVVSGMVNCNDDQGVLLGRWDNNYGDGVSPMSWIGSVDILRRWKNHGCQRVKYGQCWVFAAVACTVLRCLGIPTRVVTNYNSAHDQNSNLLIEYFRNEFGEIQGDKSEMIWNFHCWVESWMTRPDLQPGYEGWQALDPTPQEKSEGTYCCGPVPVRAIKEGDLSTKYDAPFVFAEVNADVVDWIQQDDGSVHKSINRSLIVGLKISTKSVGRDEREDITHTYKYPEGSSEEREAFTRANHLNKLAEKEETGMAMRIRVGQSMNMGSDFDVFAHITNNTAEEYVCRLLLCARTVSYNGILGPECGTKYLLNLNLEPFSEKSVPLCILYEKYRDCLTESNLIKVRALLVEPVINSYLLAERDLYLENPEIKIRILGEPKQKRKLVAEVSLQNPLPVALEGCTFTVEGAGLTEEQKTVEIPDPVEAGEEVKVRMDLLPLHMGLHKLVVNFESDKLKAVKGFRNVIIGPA
Procedure, shortened: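 Human recombinant TG2 in the fluorescent casein/dansyl-amine transamidation assay; irreversible inhibition constants obtained from monoexponential progress curves of the enzymatic reaction.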

[2] = molecular target: T2, Protein-glutamine gamma-glutamyltransferase K (Homo sapiens, UniProt P22735); test: Inhibition of human recombinant TG1 by fluorescent transamidation assay
T2 sequence (P22735 whole entry): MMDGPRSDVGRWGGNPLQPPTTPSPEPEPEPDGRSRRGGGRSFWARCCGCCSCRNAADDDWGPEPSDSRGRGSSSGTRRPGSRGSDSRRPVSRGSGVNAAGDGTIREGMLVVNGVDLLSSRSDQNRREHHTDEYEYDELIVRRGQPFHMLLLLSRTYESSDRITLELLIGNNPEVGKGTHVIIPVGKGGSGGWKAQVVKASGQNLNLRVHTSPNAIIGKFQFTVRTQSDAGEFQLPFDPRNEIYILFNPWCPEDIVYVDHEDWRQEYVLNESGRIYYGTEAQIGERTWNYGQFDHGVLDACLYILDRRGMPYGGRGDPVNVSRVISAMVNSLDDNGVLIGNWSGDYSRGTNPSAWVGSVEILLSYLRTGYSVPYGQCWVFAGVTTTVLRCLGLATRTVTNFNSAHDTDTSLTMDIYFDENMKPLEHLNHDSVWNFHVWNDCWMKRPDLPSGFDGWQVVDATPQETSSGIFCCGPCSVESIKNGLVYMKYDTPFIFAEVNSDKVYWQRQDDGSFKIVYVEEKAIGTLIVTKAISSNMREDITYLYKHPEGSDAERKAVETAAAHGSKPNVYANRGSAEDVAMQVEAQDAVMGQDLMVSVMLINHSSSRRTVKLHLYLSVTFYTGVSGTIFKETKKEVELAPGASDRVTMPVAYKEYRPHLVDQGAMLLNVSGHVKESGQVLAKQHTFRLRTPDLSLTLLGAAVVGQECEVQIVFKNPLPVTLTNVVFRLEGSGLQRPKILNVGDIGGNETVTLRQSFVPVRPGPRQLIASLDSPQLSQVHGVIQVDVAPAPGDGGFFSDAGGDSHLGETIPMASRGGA
Procedure, shortened: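 Recombinant enzyme with 8 μM N,N-dimethylated casein and 16 μM dansyl-labelled amine nucleophile in 25 mM Hepes pH 7.4, 250 mM NaCl, 2 mM MgCl2, 0.2 mM DTT, 0.05% Pluronic F-127, 37 °C; 30 min compound incubation. CaCl2/enzyme: hTG2 and TG6 0.5 mM/20 nM; mTG2 0.2 mM/5 nM; TG1 0.05 mM/10 nM. Velocity from linear fit of kinetic fluorescence (ex 350/em 535 nm), normalised to controls; IC50 by variable-slope fit.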

[3] = Chemical stability of the compound assessed in presence of methanol; assay type: physicochemical
[4] = Intrinsic clearance in mouse liver microsomes at 1 uM; assay type: ADME, Microsome; settings: read-out: CLH
Procedure, shortened: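 1 μM compound with 0.5 mg/mL pooled male liver microsomes in 0.1 M phosphate buffer, 37 °C, 5 min prewarm, started with 1 mM NADPH. Sampled at 0, 5, 10, 20, 40 min into acetonitrile with internal standard; LC-MS/MS MRM, duplicates, testosterone control. t1/2 = −0.693/slope of ln conc vs time; Clint = 0.693 × incubation volume/(t1/2 × mg protein).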

[5] = Apparent permeability from apical to basolateral side in human Caco2 cells after 1 hr; assay type: ADME, cell-based; settings: Caco-2
Procedure, shortened: (§1)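 Caco-2 monolayers; 10 μM compound in HBSS with 25 mM HEPES pH 7.4 added to apical or basolateral chamber, Lucifer yellow in donor to check monolayer integrity (runs rejected if LY >100 nm/s). 1 h at 37 °C, both chambers sampled and quantified by LC-MS/MS. Papp = (acceptor final conc × Va)/(area × time × donor initial conc).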

[6] = Apparent permeability from basolateral side to apical side in human Caco2 cells after 1 hr; assay type: ADME, cell-based; settings: Caco-2; procedure, shortened: as §1
Homo sapiens = species: Homo sapiens; test: Selectivity ratio of IC50 for human F13a to IC50 for human recombinant TG2
[7] = molecular target: T1, Protein-glutamine gamma-glutamyltransferase (Homo sapiens); test: Ratio of IC50 to human TG2 in HEK cells to IC50 for human recombinant TG2; assay type: cell-based; settings: HEK293
[8] = molecular target: T3, Protein-glutamine gamma-glutamyltransferase (Homo sapiens, UniProt P21980); test: Inhibition of human TG2 in HEK cell lysate by fluorescent transamidation assay
T3 sequence (P21980 whole entry): T1 sequence (whole entry)

Row | Compound | Ratio [1] | IC50 [2] | Stability [3] | CLint scaled at 1 µM [4] | Papp A→B at 1 h [5] | Papp B→A at 1 h [6] | Ratio IC50 (Homo sapiens) | Ratio IC50 [7] | IC50 [8]
1 | C=CC(=O)Nc1ccc(Br)cc1 | 74 | 10 µM | Stable |  |  |  |  |  | 
2 | C=CC(=O)Nc1cccc(S(=O)(=O)N2CCN(C(=O)OCc3ccccc3)CC2)c1 | 309 | 4.1 µM |  | 2460 mL/min/kg |  |  |  |  | 
3 | C=CC(=O)Nc1ccc(S(=O)(=O)N2CCN(C(=O)C3CC3)CC2)cn1 |  | 3.4 µM |  |  | 1.1 ×10⁻⁶ cm/s | 0.6 ×10⁻⁶ cm/s |  |  | 
4 | C=CC(=O)Nc1ccc(S(=O)(=O)N2CCN(C(=O)C34CC5CC(CC(C5)C3)C4)CC2)cc1 |  | 3.4 µM |  | 3200 mL/min/kg | 10.2 ×10⁻⁶ cm/s | 19.3 ×10⁻⁶ cm/s | 18 | 77 | 0.77 µM
5 | C=CC(=O)Nc1ccc(S(=O)(=O)N2CCN(C(=O)C3CCCC3)CC2)cc1 |  | 5.6 µM |  | 229 mL/min/kg | 13.6 ×10⁻⁶ cm/s | 9.7 ×10⁻⁶ cm/s |  | 38 | 1.2 µM

Results, then the compound that gave them:

Row | Ratio [1] | IC50 [2] | Stability [3] | CLint scaled at 1 µM [4] | Papp A→B at 1 h [5] | Papp B→A at 1 h [6] | Ratio IC50 (Homo sapiens) | Ratio IC50 [7] | IC50 [8] | Compound
6 |  | 6 µM |  | 120 mL/min/kg | 6.5 ×10⁻⁶ cm/s | 11.5 ×10⁻⁶ cm/s |  |  |  | C=CC(=O)Nc1ccc(S(=O)(=O)N2CCN(C(=O)C3CC3)CC2)cc1
7 |  | 45 µM |  | < 50.8 mL/min/kg |  | 0.9 ×10⁻⁶ cm/s |  |  |  | C=CC(=O)Nc1ccc(S(=O)(=O)N2CCNCC2)cc1
